For experiment [1], the system named is Bel-7402. As to the kind of experiment: Cytotoxicity against human Bel-7402 cells after 72 hrs by sulforhodamine B assay. Conditions: Bel-7402, 72 h. The class given is functional, cell-based. In a few lines:
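BEL-7402 human hepatoma cells treated 72 h; cell protein measured by sulforhodamine B assay. IC50 taken from dose–response curves as concentration causing 50% drop in absorption relative to control cells. Means ± SD of three independent experiments, triplicate wells per concentration. 10-Hydroxycamptothecine served as positive control.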
A general note: In SRB staining, fixed cells bind dye roughly in proportion to their protein.

The test system of experiment [2] is HL-60. Nature of the experiment: Cytotoxicity against human HL-60 cells after 72 hrs by MTT assay. Conditions: HL-60, 72 h. The class given is functional, cell-based. In a few lines: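 HL-60 human leukemia cells exposed to glycosides for 72 h; viability read by MTT colorimetric assay in 96-well microplates. Dose–response curves plotted; IC50 = concentration giving 50% reduction of absorption versus control cells. Three independent experiments, each concentration in triplicate wells; mean ± SD. 10-Hydroxycamptothecine as positive control.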

A word on the IC50: it is the concentration needed to halve the response being measured. Higher therefore signals weaker potency. Regarding `CO[C@@H]1[C@@H](O)[C@H](O[C@@H]2[C@@H](O)[C@H](O[C@H]3[C@H](O)[C@@H](O)[C@H](O[C@H]4[C@H](O[C@H]5CC[C@]6(C)C7=C[C@H](O)[C@@]89C(=O)O[C@@](C)(C(=O)CCC(C)(C)OC(C)=O)[C@H]8CC[C@@]9(C)[C@@H]7CC[C@H]6C5(C)C)OC[C@@H](OS(=O)(=O)O)[C@@H]4O)O[C@@H]3C)O[C@H](CO)[C@H]2O)O[C@H](CO)[C@H]1O` [FUSCOCINEROSIDE A], the IC50 in experiment [1] was found to be 5580 nM; in experiment [2] it was 6210 nM.

`CO[C@@H]1[C@@H](O)[C@H](O[C@@H]2[C@@H](O)[C@H](O[C@H]3[C@H](O)[C@@H](O)[C@H](O[C@H]4[C@H](O[C@H]5CC[C@]6(C)C7=C[C@H](O)[C@@]89C(=O)O[C@@](C)(C(=O)CCC(C)C)[C@H]8CC[C@@]9(C)[C@@H]7CC[C@H]6C5(C)C)OC[C@@H](OS(=O)(=O)O)[C@@H]4O)O[C@@H]3C)O[C@H](CO)[C@H]2O)O[C@H](CO)[C@H]1O` [FUSCOCINEROSIDE B]: the figures for the concentration for half-maximal inhibition (IC50) in experiment [1] and in experiment [2] were 2640 nM and 3750 nM, respectively.

Take `CO[C@@H]1[C@@H](O)[C@H](O[C@@H]2[C@@H](O)[C@H](O[C@H]3[C@H](O)[C@@H](O)[C@H](O[C@H]4[C@H](O[C@H]5CC[C@]6(C)C7=C[C@H](O)[C@@]89C(=O)O[C@@](C)(C%10CCC(C)(C)O%10)[C@H]8CC[C@@]9(C)[C@@H]7CC[C@H]6C5(C)C)OC[C@@H](OS(=O)(=O)O)[C@@H]4O)O[C@@H]3C)O[C@H](CO)[C@H]2O)O[C@H](CO)[C@H]1O` (some centres not stated) [FUSCOCINEROSIDE C]: the values for the 50% inhibitory concentration (IC50) in experiment [1] and in experiment [2] were 580 nM and 880 nM, respectively.

Turning to `CO[C@@H]1[C@@H](O)[C@H](O[C@@H]2[C@@H](O)[C@H](O[C@H]3[C@H](O)[C@@H](O)[C@H](O[C@H]4[C@H](O[C@H]5CC[C@]6(C)C7=C[C@H](O)[C@@]89C(=O)O[C@@](C)(C%10CCC(C)(C)O%10)[C@@]8(O)CC[C@@]9(C)[C@@H]7CC[C@H]6C5(C)C)OC[C@@H](OS(=O)(=O)O)[C@@H]4O)O[C@@H]3C)O[C@H](CO)[C@H]2O)O[C@H](CO)[C@H]1O` (some centres not stated) [HOLOTHURIN A], the IC50 in experiment [1] is 760 nM; in experiment [2], 4420 nM.

For `CC[C@@]1(O)C(=O)OCc2c1cc1n(c2=O)Cc2cc3cc(O)ccc3nc2-1` [HYDROXYCAMPTOTHECIN], the IC50 in experiment [1] came out at 280 nM; in experiment [2] it was 410 nM.

Consider `CO[C@@H]1[C@@H](O)[C@H](O[C@@H]2[C@@H](O)[C@H](O[C@H]3[C@H](O)[C@@H](O)[C@H](O[C@H]4[C@H](O[C@H]5CC[C@]6(C)C7=C[C@H](O)[C@@]89C(=O)O[C@@](C)(CCCC(C)C)[C@H]8CC[C@@]9(C)[C@@H]7CC[C@H]6C5(C)C)OC[C@@H](OS(=O)(=O)O)[C@@H]4O)O[C@@H]3C)O[C@H](CO)[C@H]2O)O[C@H](CO)[C@H]1O` [PERVICOSIDE C], for which the IC50 in experiment [1] came out at 660 nM; in experiment [2], 4480 nM.

These data come from ChEMBL document CHEMBL1158088, “Bioactive triterpene glycosides from the sea cucumber Holothuria fuscocinerea” (J Nat Prod, 2006).
